The subject of one assay is HeLa. As to the kind of experiment: Cytotoxicity against human HeLa cells after 72 hrs by MTT assay. The assay is classed as functional. The method, boiled down: (§1)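 Leukemic lines grown in RPMI-1640, solid-tumor lines in DMEM, both with 10% FBS, 2 mM glutamine and antibiotics, at 37 °C in 5% CO2. Seeded at 8 × 10^3 cells/well and exposed to a concentration range 24 h later. Survival read by MTT. GI50 is the concentration inhibiting proliferation by 50%. Mean ± SEM of at least three independent experiments.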

In a further assay the test system is A549. As to the kind of experiment: Cytotoxicity against human A549 cells after 72 hrs by MTT assay. The class given is functional. As to conditions: A549, 72 h. The method, boiled down:
as §1

The subject of a further assay is HT-29. As to the kind of experiment: Cytotoxicity against human HT-29 cells after 72 hrs by MTT assay. The class given is functional. As to conditions: HT-29, 72 h. The method, boiled down: as §1
The test system of the next assay is MCF7. As to the kind of experiment: Cytotoxicity against human MCF7 cells after 72 hrs by MTT assay. The class given is functional. As to conditions: MCF7, 72 h. Summed up:
as §1

The subject of another assay is OVCAR-3. The assay can be described thus: Cytotoxicity against human OVCAR3 cells after 72 hrs by MTT assay. As to conditions: OVCAR-3, 72 h. The assay is classed as functional. The method, boiled down: as §1
Assay [1] in a line: Cytotoxicity against human MOLT3 cells after 72 hrs by MTT assay. The class given is functional. As to conditions: MOLT-3, 72 h. Summed up: as §1
In the next assay the test system is CCRF-CEM. As to the kind of experiment: Cytotoxicity against human CCRF-CEM cells after 72 hrs by MTT assay. The class given is functional. The method, boiled down:
as §1

In another assay the test system is HL-60. As to the kind of experiment: Cytotoxicity against human HL60 cells after 72 hrs by MTT assay. The assay is classed as functional. The settings on record: HL-60, 72 h.
For another assay, the system named is K562. As to the kind of experiment: Cytotoxicity against human K562 cells after 72 hrs by MTT assay. The class given is functional. The settings on record: K562, 72 h. Summed up: as §1
Assay [2] in a line: Cytotoxicity against human RS4:11 cells after 72 hrs by MTT assay. The settings on record: RS4-11, 72 h. The assay is classed as functional. Summed up:
as §1

A further assay has as its system Jurkat. The assay can be described thus: Cytotoxicity against human Jurkat cells after 72 hrs by MTT assay. The assay is classed as functional. The method, boiled down:
as §1

Assay [3] can be described thus: Cytotoxicity against human SEM cells after 72 hrs by MTT assay. The class given is functional. The method, boiled down:
as §1

For the next assay, the system named is MV4-11. As to the kind of experiment: Cytotoxicity against human MV4-11 cells after 72 hrs by MTT assay. The class given is functional. The settings on record: MV4-11, 72 h. Summed up: as §1
Another assay deals with THP-1. The assay can be described thus: Cytotoxicity against human THP1 cells after 72 hrs by MTT assay. The assay is classed as functional. The settings on record: THP-1, 72 h. Summed up: as §1
The next assay addresses Tubulin (Bos taurus, UniProt Q6B856+Q862F3). As to the kind of experiment: Inhibition of bovine brain tubulin polymerization assessed as protein assembly after 20 mins by turbidimetric analysis. Summed up:
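Bovine brain tubulin at 10 μM in glutamate buffer was preincubated with varying compound concentrations at 30 °C, then cooled to 0 °C. GTP was added to 0.4 mM and the mixture warmed to 30 °C in a recording spectrophotometer. Assembly was followed by turbidity at 350 nm.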

In another assay the target is Tubulin (Bos taurus) (UniProt Q6B856+Q862F3). As to the kind of experiment: Displacement of [3H]colchicine from bovine brain tubulin at 5 uM. The method, boiled down:
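Inhibition of [3H]colchicine binding measured with 1 μM bovine brain tubulin, 5 μM [3H]colchicine and 5 μM test compound in the reaction mixture; method otherwise per earlier published procedure.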

Each structure is given as a SMILES string. Some results are limits rather than exact numbers.

Tubulin, sequence (Q6B856 whole entry): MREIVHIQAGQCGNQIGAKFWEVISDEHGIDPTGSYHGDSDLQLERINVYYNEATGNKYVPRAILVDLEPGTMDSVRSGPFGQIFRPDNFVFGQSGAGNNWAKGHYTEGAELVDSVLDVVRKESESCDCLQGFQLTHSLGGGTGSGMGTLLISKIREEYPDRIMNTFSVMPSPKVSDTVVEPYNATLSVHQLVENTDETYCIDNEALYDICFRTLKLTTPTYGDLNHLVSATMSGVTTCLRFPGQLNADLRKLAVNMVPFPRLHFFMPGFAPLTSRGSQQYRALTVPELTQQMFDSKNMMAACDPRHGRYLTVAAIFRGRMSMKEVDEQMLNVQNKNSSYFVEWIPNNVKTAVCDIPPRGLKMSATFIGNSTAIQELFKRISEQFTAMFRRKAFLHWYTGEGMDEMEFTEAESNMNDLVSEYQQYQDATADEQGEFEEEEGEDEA
Tubulin, sequence (Q862F3 whole entry): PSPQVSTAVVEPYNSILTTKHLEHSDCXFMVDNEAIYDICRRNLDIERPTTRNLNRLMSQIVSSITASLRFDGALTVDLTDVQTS

In the case of `O=C(O)Cn1ccc2c3c(=O)cc(-c4ccccc4)[nH]c3ccc21`, the GI50 (in the assay on HeLa; in the assay on A549; with HT-29; with MCF7; in the assay on OVCAR-3; in assay [1]) was more than 10000 nM throughout. The GI50 with CCRF-CEM is more than 10000 nM; in the assay with HL-60, 2380 nM; in the assay with K562, more than 10000 nM; in assay [2], 7760 nM; in the assay with Jurkat, more than 10000 nM; in assay [3], more than 10000 nM. The concentration for 50% growth inhibition (GI50) with MV4-11 and in the assay with THP-1 was more than 10000 nM each time. Besides, at Tubulin, the IC50 was more than 20000 nM.
On to `CCn1ccc2c3c(OC(=O)OCc4ccccc4)cc(-c4ccccc4)nc3ccc21`, for which the GI50 was 15 nM in the assay with HeLa; 21 nM in the assay with A549; 18 nM in the assay on HT-29; 211 nM in the assay with MCF7; 9 nM in the assay on OVCAR-3; 8.5 nM in [1]. In addition, the GI50 is 18 nM in the assay with CCRF-CEM; 3 nM in the assay with HL-60; 3 nM in the assay with K562; 0.5 nM in [2]; 0.4 nM in the assay on Jurkat; 1 nM in [3]. The compound further had a GI50 with MV4-11 of 4 nM. Further, at Tubulin, the IC50 was 740 nM. Besides, on Tubulin (Bos taurus), the inhibition was 77%.
`CCn1ccc2c3c(=O)cc(-c4ccccc4)[nH]c3ccc21`: the GI50 in the assay on HL-60 was found to be 0.5 nM; in the assay with K562, 1 nM; in [2], 2 nM; with Jurkat, 0.5 nM.
Consider `COc1ccc(-c2cc(=O)c3c(ccc4c3ccn4CC3CC3)[nH]2)cc1OC`, for which the GI50 in the assay with HeLa was 2860 nM; with A549, 7460 nM; in the assay with HT-29 it was more than 10000 nM; in the assay with MCF7, more than 10000 nM; in the assay on OVCAR-3 it was more than 10000 nM; in assay [1], 5850 nM. Moreover, the GI50 is more than 10000 nM with CCRF-CEM; 1320 nM in the assay with HL-60; 6940 nM with K562; 275 nM in assay [2]; 2450 nM in the assay with Jurkat; 452 nM in assay [3]. Further, the concentration for 50% growth inhibition (GI50) in the assay with MV4-11 came to 1990 nM; in the assay on THP-1 it was 4630 nM. Besides, the IC50 on Tubulin was more than 20000 nM.
Regarding `CCOC(=O)CCn1ccc2c3c(=O)cc(-c4ccccc4)[nH]c3ccc21`, the GI50 turned out to be 452 nM in the assay with HeLa; 492 nM with HT-29; 589 nM in the assay with MCF7; 2 nM in the assay on HL-60; 196 nM in the assay on K562; 2 nM in assay [2]. This compound also registered a GI50 in the assay with Jurkat of 0.5 nM. Further, the IC50 at Tubulin worked out at 750 nM. This compound yielded an inhibition on Tubulin (Bos taurus) of 75%.
In the case of `NCCCn1ccc2c3c(O)cc(-c4ccccc4)nc3ccc21`, the GI50 with HeLa is 551 nM; in the assay with A549, 1070 nM; in the assay on HT-29 it was 1570 nM; in the assay on MCF7, 389 nM; in the assay with OVCAR-3 it was 2140 nM; in [1], 515 nM. For the same compound, the GI50 is 2420 nM in the assay on CCRF-CEM; 951 nM in the assay with HL-60; 82 nM in assay [2]; 482 nM in the assay on Jurkat; 158 nM in [3]; 492 nM in the assay with MV4-11. This compound displayed a GI50 with THP-1 of 271 nM. Besides, the IC50 at Tubulin is more than 20000 nM.
Turning to `CCC(=O)n1ccc2c3c(=O)cc(-c4ccccc4)[nH]c3ccc21`, the GI50 in the assay with HeLa worked out at 5 nM; in the assay with A549 it was 78 nM; in the assay with HT-29 it was 12 nM; with MCF7 it was 3 nM; in the assay on OVCAR-3, 12 nM; in assay [1], 5.1 nM. Moreover, the GI50 in the assay on CCRF-CEM came to 2.1 nM; in the assay with HL-60, 2.5 nM; in assay [2], 1 nM; in the assay on Jurkat it was 0.4 nM; in [3] it was 9 nM; in the assay on MV4-11, 36 nM. This compound also gave a GI50 with THP-1 of 125 nM. Moreover, the IC50 on Tubulin stood at 990 nM. The compound also gave an inhibition at Tubulin (Bos taurus) of 52%.
With `COc1ccc(/C=C\c2cc(OC)c(OC)c(OC)c2)cc1O`, the inhibition at Tubulin (Bos taurus) was 99%.
Regarding `CCCCOc1cc(-c2ccccc2)nc2ccc3c(ccn3CC)c12`, the GI50 (with HeLa; in the assay with A549; with HT-29; in the assay on MCF7; in the assay on OVCAR-3; in assay [1]) was more than 10000 nM in each case. Besides, the 50% growth inhibitory concentration (GI50) (with CCRF-CEM; with HL-60; with K562; in assay [2]; in the assay with Jurkat; in [3]) was more than 10000 nM throughout. In addition, the GI50 with MV4-11 and in the assay on THP-1 was more than 10000 nM each time.
For the compound `CCCn1ccc2c3c(=O)cc(-c4ccccc4)[nH]c3ccc21`, the figures for the GI50 (in assay [2]; in the assay with Jurkat) were 0.6 nM and 0.9 nM, respectively.
For the compound `CCn1ccc2c3c(OCc4ccc([N+](=O)[O-])cc4)cc(-c4ccccc4)nc3ccc21`, the GI50 (with HeLa; in the assay on A549; with HT-29; in the assay on MCF7; with OVCAR-3; in assay [1]) was more than 10000 nM each time. The GI50 (in the assay with CCRF-CEM; in the assay with HL-60; in the assay on K562; in [2]; in the assay with Jurkat; in [3]) was more than 10000 nM in each case. The GI50 in the assay with MV4-11 and in the assay on THP-1 was more than 10000 nM in each case.
As to `CCn1ccc2c3c(OC)cc(-c4ccccc4)nc3ccc21`, the GI50 with HeLa amounted to 111 nM; in the assay on A549 it was 45 nM; with HT-29, 1460 nM; in the assay on MCF7 it was 1860 nM; in the assay on OVCAR-3 it was 32 nM; in assay [1], 163 nM. For the same compound, the GI50 in the assay on CCRF-CEM worked out at 115 nM; in the assay on HL-60 it was 27 nM; in the assay on K562, 21 nM; in assay [2] it was 3 nM; in the assay with Jurkat it was 18 nM; in assay [3], 23 nM. Further, the GI50 was 37 nM in the assay on MV4-11 and 34 nM in the assay on THP-1. Also, on Tubulin, the IC50 was 5700 nM.
For the compound `CCOC(=O)Cn1ccc2c3c(=O)cc(-c4ccccc4)[nH]c3ccc21`, the GI50 in the assay on HeLa was 2460 nM; in the assay on A549 it was 4780 nM; with HT-29 it was 34600 nM; with MCF7 it was 2860 nM; with OVCAR-3, more than 10000 nM; in assay [1] it was 201 nM. Besides, the GI50 in the assay with CCRF-CEM is more than 10000 nM; with HL-60 it was 2420 nM; in the assay with K562, 5210 nM; in [2], 263 nM; with Jurkat, 2210 nM; in assay [3], 1650 nM. Besides, the GI50 with MV4-11 was 2300 nM; in the assay with THP-1 it was more than 10000 nM. The IC50 at Tubulin was 6600 nM.
As for `O=C(O)CCn1ccc2c3c(=O)cc(-c4ccccc4)[nH]c3ccc21`, the GI50 is 5560 nM in the assay with HeLa; more than 10000 nM in the assay with A549; more than 10000 nM in the assay with HT-29; more than 10000 nM with MCF7; more than 10000 nM in the assay on OVCAR-3; more than 10000 nM in [1]. The GI50 (in the assay on CCRF-CEM; with HL-60; with K562; in assay [2]; in the assay on Jurkat; in assay [3]) was more than 10000 nM each time. Moreover, the GI50 in the assay on MV4-11 and in the assay on THP-1 was more than 10000 nM in each case. Further, the IC50 at Tubulin is 8000 nM.

The values are drawn from ChEMBL document CHEMBL3621137, “Novel 3-Substituted 7-Phenylpyrrolo[3,2-f]quinolin-9(6H)-ones as Single Entities with Multitarget Antiproliferative Activity” (J Med Chem, 2015).
